Assay [1] deals with Staphylococcus aureus. Briefly: Antibacterial activity against Staphylococcus aureus ATCC 25923 assessed as inhibition zone after 18 hrs by disk diffusion method. It counts as functional, organism-based. Put shortly: (§1)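 Samples were prepared at 10 mg/mL in water, and 50 µL was applied to 8 mm paper disks. Disks were placed on Mueller-Hinton agar in 9 cm dishes, pre-inoculated with a suspension made from one colony in distilled water. Plates were incubated 18 h at 37 °C, then the inhibition zone was measured.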

For assay [2], the system named is Enterococcus faecalis. Briefly: Antibacterial activity against Enterococcus faecalis ATCC 29212 assessed as inhibition zone after 18 hrs by disk diffusion method. Type of assay: functional, organism-based. Put shortly: as §1
Assay [3] concerns Escherichia coli. Briefly: Antibacterial activity against Escherichia coli ATCC 25922 assessed as inhibition zone after 18 hrs by disk diffusion method. Type of assay: functional, organism-based. Put shortly: as §1
Assay [4] concerns Pseudomonas aeruginosa. Briefly: Antibacterial activity against Pseudomonas aeruginosa ATCC 27853 assessed as inhibition zone after 18 hrs by disk diffusion method. It counts as functional, organism-based. Put shortly: as §1
Assay [5] deals with Enterococcus faecalis. Briefly: Antibacterial activity against Enterococcus faecalis ATCC 29212 assessed as clear zone after 18 hrs by TLC bioautography. Type of assay: functional, organism-based. Summed up: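 After the TLC run, the solvent was evaporated. Plates were overlaid with Mueller-Hinton agar seeded with bacteria in nutrient broth and incubated 18 h at 37 °C in a humidified chamber. They were then sprayed with p-iodonitrotetrazolium bromide (2 mg/mL) and incubated 2 h. Clear zones were scored as antibacterial activity.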

Assay [6] relates to Staphylococcus aureus. Briefly: Antibacterial activity against Staphylococcus aureus assessed as growth inhibition by liquid microdilution assay. Type of assay: functional. Summed up: (§2)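 MIC was determined by liquid broth microdilution growth inhibition against standard strains.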
In assay [7] the test system is Enterococcus faecalis. Briefly: Antibacterial activity against Enterococcus faecalis assessed as growth inhibition by liquid microdilution assay. Type of assay: functional. Put shortly:
as §2

For assay [8], the system named is Escherichia coli. Briefly: Antibacterial activity against Escherichia coli assessed as growth inhibition by liquid microdilution assay. It counts as functional. Put shortly: as §2
Assay [9] concerns Pseudomonas aeruginosa. In words: Antibacterial activity against Pseudomonas aeruginosa as growth inhibition by liquid microdilution assay. Type of assay: functional. Put shortly: as §2

In brackets after ≈: the same amount, converted by molar mass. Activity calls are given as the source filed them. The calls are words filed in the database; no cut-off is given here.

The values below come from ChEMBL document CHEMBL1687891, “Triterpenoid saponins from Symplocos lancifolia” (2011).

Turning to `C[C@@H]1O[C@@H](O[C@H]2C(OC(=O)[C@]34CCC(C)(C)C[C@H]3C3=CC[C@@H]5[C@@]6(C)C[C@@H](O)[C@H](O[C@@H]7O[C@H](CO)[C@@H](O)[C@H](O)[C@H]7O)[C@@](C)(CO)[C@@H]6CC[C@@]5(C)[C@]3(C)CC4)O[C@H](CO)[C@@H](O)[C@@H]2O)[C@H](O)[C@H](O)[C@H]1O` (stereo partly drawn), the inhibition result in assay [1], in assay [2], in assay [3], in [4] and in assay [5] was “Active” each time.

With `C[C@@H]1O[C@@H](O[C@H]2[C@H](OC(=O)[C@]34CCC(C)(C)C[C@H]3C3=CC[C@@H]5[C@@]6(C)C[C@@H](O)[C@H](O[C@@H]7O[C@H](CO)[C@@H](O)[C@H](O)[C@H]7O)C(C)(C)[C@@H]6CC[C@@]5(C)[C@]3(C)CC4)O[C@H](CO)[C@@H](O)[C@@H]2O)[C@H](O)[C@H](O)[C@H]1O`, the inhibition entry in assay [1], in assay [2], in assay [3], in assay [4] and in assay [5] was “Active” in each case.

Consider `C[C@H]1[C@H](C)CC[C@]2(C(=O)OC3O[C@H](CO)[C@@H](O)[C@H](O)[C@H]3O[C@@H]3O[C@@H](C)[C@H](O)[C@@H](O)[C@H]3O)CC[C@]3(C)C(=CC[C@@H]4[C@@]5(C)C[C@@H](O)[C@H](O[C@@H]6O[C@H](CO)[C@@H](O)[C@H](O)[C@H]6O)[C@@](C)(CO)[C@@H]5CC[C@]43C)[C@H]12` (stereo partly drawn), for which the inhibition result in [1], in assay [2], in [3], in assay [4] and in assay [5] was “Active” throughout.

As for `CC1(C)CC[C@]2(C(=O)O)CC[C@]3(C)C(=CC[C@@H]4[C@@]5(C)C[C@@H](O)[C@H](O)[C@@](C)(CO)[C@@H]5CC[C@]43C)[C@@H]2C1` [ARJUNOLIC ACID], the minimal inhibitory concentration (MIC) in assay [6] was 64 µg/mL; in assay [7], 64 µg/mL; in [8] it was above 128 µg/mL; in assay [9] it was above 128 µg/mL.

On to `C[C@H]1[C@H](C)CC[C@]2(C(=O)O)CC[C@]3(C)C(=CC[C@@H]4[C@@]5(C)C[C@@H](O)[C@H](O)[C@@](C)(CO)[C@@H]5CC[C@]43C)[C@H]12` [ASIATIC ACID], for which the MIC in assay [6] was above 128 µg/mL; in assay [7], 128 µg/mL; in [8], above 128 µg/mL; in assay [9] it was above 128 µg/mL.

For the molecule `CC(C)(O/N=C(\C(=O)N[C@@H]1C(=O)N2C(C(=O)[O-])=C(C[n+]3ccccc3)CS[C@H]12)c1csc(N)n1)C(=O)O` [CEFTAZIDIME], the minimal inhibitory concentration (MIC) in [8] was 10 µg/mL; in [9], 10 µg/mL (≈ 18.3 µM).

For `C[C@H]1[C@H](C)CC[C@]2(C(=O)O)CC[C@]3(C)C(=CC[C@@H]4[C@@]5(C)C[C@@H](O)[C@H](O)C(C)(C)[C@@H]5CC[C@]43C)[C@H]12` [COROSOLIC ACID], the MIC was 32 µg/mL in [6], 32 µg/mL in assay [7], above 128 µg/mL in assay [8] and above 128 µg/mL in [9].

With `CC1(C)CC[C@]2(C(=O)O)CC[C@]3(C)C(=CC[C@@H]4[C@@]5(C)C[C@@H](O)[C@H](O)C(C)(C)[C@@H]5CC[C@]43C)[C@@H]2C1` [MASLINIC ACID], the MIC in assay [6] was 64 µg/mL; in assay [7], 16 µg/mL; in assay [8], above 128 µg/mL; in assay [9] it was above 128 µg/mL.

In the case of `CC1(C)CC[C@]2(C(=O)O)CC[C@]3(C)C(=CC[C@@H]4[C@@]5(C)CC[C@H](O)C(C)(C)[C@@H]5CC[C@]43C)[C@@H]2C1` [OLEANOLIC_ACID], the MIC in assay [6] was above 128 µg/mL; in assay [7], 16 µg/mL; in assay [8], above 128 µg/mL; in [9], above 128 µg/mL.

As for `C[C@H]1[C@H](C)CC[C@]2(C(=O)O)CC[C@]3(C)C(=CC[C@@H]4[C@@]5(C)CC[C@H](O)C(C)(C)[C@@H]5CC[C@]43C)[C@H]12` [URSOLIC ACID], the MIC is 128 µg/mL in assay [6], 16 µg/mL in [7], above 128 µg/mL in [8] and above 128 µg/mL in assay [9].

Turning to `CN[C@H](CC(C)C)C(=O)N[C@H]1C(=O)N[C@@H](CC(N)=O)C(=O)N[C@H]2C(=O)N[C@H]3C(=O)N[C@H](C(=O)N[C@H](C(=O)O)c4cc(O)cc(O)c4-c4cc3ccc4O)[C@H](O)c3ccc(c(Cl)c3)Oc3cc2cc(c3O[C@@H]2O[C@H](CO)[C@@H](O)[C@H](O)[C@H]2O[C@H]2C[C@](C)(N)[C@H](O)[C@H](C)O2)Oc2ccc(cc2Cl)[C@H]1O` [VANCOMYCIN], the MIC in assay [6] and in assay [7] was 2.5 µg/mL each time.
